Consider 20 molecules from PubChem BioAssay.

Molecules are shown by their SMILES. Unmarked numbers belong to inactive results. Results filed as inconclusive are left out. Activity calls are given as the source filed them.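 How the source made its calls, unless noted: active means inhibition over a set limit, the all-compound mean plus 3 SD, in both replicate runs; inconclusive means over that limit in just one replicate run; inactive means at or under that limit in both runs.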

Experiment [1] in a line: S. cerevisiae growth inhibition in permissive medium (OD615), pilot counter-assay for S. cerevisiae lifespan shortening project, permissive growth control (AID 705;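 active means growth inhibition above 25% in both replicates, a cutoff set 3 SD above the mean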). Particulars: OD615, 24 h, at 10 µM, active compounds read high. A digest of the protocol: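 System: S. cerevisiae with engineered DeaD lifespan system / Measured by: absorbance (optical density) at 615 nm / Read-out: reduction in yeast growth (OD615) / Times: 4 h cell pre-growth, 24 h exposure at 30 °C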

The nature of experiment [2]: S. cerevisiae growth inhibition in restrictive medium, OD615, pilot screen, restrictive growth control, yeast lifespan reduction project (AID 706;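 active means growth inhibition above a set limit, 3 SD over mean compound inhibition, in both replicates, cut at about 43% in these data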;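 further: modified DeaD lifespan yeast strain shifted to restrictive glucose medium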). Particulars: OD615, 48 h, at 10 µM, active compounds read high. The essentials:
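System: Engineered S. cerevisiae DeaD strain | Buffer or medium: Glucose-based CSMM-D restrictive medium | Schedule: 4 h pre-incubation, 48 h exposure at 30 °C | Technique: Optical density at 615 nm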

Experiment [3] can be described thus: doxorubicin toxicity protection in MRP-1 cells – H69AR cells, CellTiter-Glo, duplicate, MRP-1 activator project, pilot screen (AID 807;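 active means viability increase at or above a cutoff of the median across tested compounds plus 3 SD, cut at about 8.5% in these data, passing the limit was not always enough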;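 further: compound pretreatment 18-22 h then 72 h combined with doxorubicin; 0% = doxorubicin alone and 100% = vehicle without doxorubicin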). The conditions noted are these: H69AR viability with doxorubicin, CellTiter-Glo luminescence; at 10 µM; active compounds read high.
A short description of experiment [4]: viability of HCT116 without oncogenic beta-catenin – human colon tumor cells, pilot screen (AID 823;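 active means cell viability at or below a set limit in both duplicate runs, the limit being the all-compound median minus 4 SD, cut at about 23% in these data, passing the limit was not always enough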;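 further: 0% = wells killed by 20 µM Hyamine and 100% = untreated DMSO cell wells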). The conditions noted are these: HCT116 beta-catenin knockout viability, CellTiter-Glo, 60 h; at 10 µM; active compounds read low. In general terms: In ATP-based viability assays light output follows the ATP content of the culture.
A short description of experiment [5]: RAM pathway blockade in budding yeast – dse1pr::URA3 reporter, 5-FOA selection, pilot screen (AID 869).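 Further: 0% = DMSO wells with no growth and 100% = 10 µM 1-NA-PP1 with full growth; RAM network block rescues cells from 5-FOA so hits raise OD615 growth.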 Particulars: S. cerevisiae dse1pr::URA3 5-FOA growth, OD615, 2 d; at 10 µM; active compounds read high; strain carries analog-sensitive mutant Cbk1 kinase.
The nature of experiment [6]: RAM signaling pathway blockade in yeast – S. cerevisiae, Pdr1DBD-CYC8 efflux-inhibited sensitized strain, primary screen (AID 1298;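 active means RAM network inhibition above 8.4% in each of two replicates, 3 SD over the compound average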;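 further: 0% = DMSO untreated cells without growth and 100% = 10 µM 1-NA-PP1 full growth; higher means more yeast growth rescued from 5-FOA killing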). The conditions noted are these: S. cerevisiae cbk1-as DSE1-URA3 strain, 5-FOA growth OD615, 2 d; at 50 µM; active compounds read high.

As usually defined, the viability is a read-out of living cells in per cent, often relative to untreated cells. The inhibition is the drop in the measured response relative to a control, in per cent. Regarding `CC(C)c1nc2sc3c(SCC(=O)NCc4ccco4)ncnc3c2c2c1CCC2`, the growth inhibition was -6.53% in experiment [1] and -1.46% in experiment [2]. The viability increase in experiment [3] is -5.63%. Besides, the viability in experiment [4] was 91.7%. In experiment [5], the inhibition is 1.31%. Besides, the RAM network inhibition in experiment [6] is 5.66%.
For `COc1ccc(-c2cc3ccccc3n2CC(O)CN2CCOCC2)cc1` (stereo not given), the growth inhibition in experiment [1] is -4.27%; in experiment [2], -5.21%. The viability increase in experiment [3] was -6.02%. Also, in experiment [4], the viability is 89.7%. In experiment [5], the inhibition is 0.59%. The RAM network inhibition in experiment [6] was 2.87%.
For `Fc1ccc(Br)cc1C1C=C(c2cccnc2)Nc2ncnn21` (stereo not given), the growth inhibition in experiment [1] was 6.35%; in experiment [2], 46.9% (active). In addition, the viability increase in experiment [3] is -4.62%. The viability in experiment [4] is 44.5%. Besides, the inhibition in experiment [5] was 3.21%. Besides, the RAM network inhibition in experiment [6] was 21.7% (active).
Turning to `O=C(CCn1c(=O)[nH]c2ccsc2c1=O)N1CCc2ccccc2C1`, the values for the growth inhibition in experiment [1] and in experiment [2] were -13.3% and -4.91%, respectively. Moreover, the viability increase in experiment [3] was -0.54%. Besides, the viability in experiment [4] was 97.7%. Besides, the inhibition in experiment [5] is 2.71%. Moreover, in experiment [6], the RAM network inhibition was 8.73%.
As to `COc1cc(-c2nnn(CC#N)n2)ccc1OCc1ccccc1`, the growth inhibition was -6.28% in experiment [1] and 9.63% in experiment [2]. Further, in experiment [3], the viability increase was 0.59%. Moreover, the viability in experiment [4] is 94.5%. Also, the inhibition in experiment [5] is 1.28%. Further, the RAM network inhibition in experiment [6] was 1.51%.
On to `COc1cccc(C(=O)Nc2ccc(-c3nc4ccccc4o3)c(O)c2)c1`, for which the figures for the growth inhibition in experiment [1] and in experiment [2] were -13.4% and -12.1%, respectively. Besides, the viability increase in experiment [3] was -4.28%. In experiment [4], the viability was 30.4%. Moreover, in experiment [5], the inhibition was 3.71%. In addition, the RAM network inhibition in experiment [6] was 3.99%.
`CCOC(=O)C1(c2csc(N)n2)COC(=O)C1` (stereo not given): the growth inhibition was -11.9% in experiment [1] and 0.175% in experiment [2]. Moreover, the viability increase in experiment [3] was -0.78%. In experiment [4], the viability is 96.8%. Also, the inhibition in experiment [5] was 2.44%. Further, in experiment [6], the RAM network inhibition is 2.75%.
Turning to `CC1(C)OC(=O)C(=C2CCCN2)C(=O)O1`, the growth inhibition in experiment [1] was 0.65%; in experiment [2] it was -5.36%. In addition, in experiment [3], the viability increase was -1.34%. Further, in experiment [4], the viability was 105%. In addition, in experiment [5], the inhibition is 0.815%. In addition, the RAM network inhibition in experiment [6] is 6.12%.
For the molecule `CCn1nc(CC(=O)Nc2ccc(-n3cnnn3)c(C)c2)c2ccccc2c1=O`, the growth inhibition in experiment [1] was -14.8%; in experiment [2] it was -10.9%. Further, the viability increase in experiment [3] was -4.37%. Further, the viability in experiment [4] was 90.3%. Also, the inhibition in experiment [5] was 0.6%. The RAM network inhibition in experiment [6] is 5.97%.
Consider `Cc1ccc(S(=O)(=O)c2nc(-c3ccc(F)cc3)oc2SCC(N)=O)cc1`, for which the results for the growth inhibition in experiment [1] and in experiment [2] were -20.8% and 0.745%, respectively. The viability increase in experiment [3] was -2.75%. Further, in experiment [4], the viability is 100%. Moreover, the inhibition in experiment [5] was 1.27%. The RAM network inhibition in experiment [6] is 1.2%.
With `N#Cc1c(-c2ccccc2)cc(-c2ccco2)c(C#N)c1N`, the results for the growth inhibition in experiment [1] and in experiment [2] were -21.9% and -10.5%, respectively. For the same molecule, the viability increase in experiment [3] is -7.79%. Also, the viability in experiment [4] was 38.5%. Moreover, in experiment [5], the inhibition was 1.86%. For the same molecule, the RAM network inhibition in experiment [6] is 8.41%.
As for `NCCOc1ccccc1-c1ccccc1`, the results for the growth inhibition in experiment [1] and in experiment [2] were -17.6% and -14.4%, respectively. The viability increase in experiment [3] was -3%. Moreover, in experiment [4], the viability was 87.2%. In experiment [5], the inhibition was 2.3%. Moreover, in experiment [6], the RAM network inhibition was 2.4%.
For the molecule `Cc1ccccc1Cn1cc(S(=O)(=O)CC(=O)Nc2nccs2)c2ccccc21`, the figures for the growth inhibition in experiment [1] and in experiment [2] were -30.2% and 6.15%, respectively. For the same molecule, the viability increase in experiment [3] is -5.34%. For the same molecule, the viability in experiment [4] was 70.4%. Moreover, the inhibition in experiment [5] is 4.8%. The RAM network inhibition in experiment [6] is 8.89%.
As for `Cc1c(C(=O)NCCC2=CCCCC2)oc2ccc(S(=O)(=O)N3CCOCC3)cc12`, the growth inhibition in experiment [1] was 2.48%; in experiment [2], 8.58%. Also, the viability increase in experiment [3] was -0.96%. For the same molecule, the viability in experiment [4] was 31.5%. For the same molecule, in experiment [5], the inhibition was 2.62%. In experiment [6], the RAM network inhibition was 8.35%.
Turning to `O=C(CS(=O)(=O)c1c[nH]c2ccccc12)Nc1ccc2c(c1)OCCO2`, the growth inhibition in experiment [1] is -12.2%; in experiment [2], -1.07%. The viability increase in experiment [3] was -3.49%. Moreover, the viability in experiment [4] was 95.7%. Besides, the inhibition in experiment [5] was 2.55%. For the same molecule, the RAM network inhibition in experiment [6] is 1.93%.
With `CCCCCCn1c(SCC(=O)c2ccccc2)nc2c1c(=O)[nH]c(=O)n2C`, the growth inhibition in experiment [1] is -4.82%; in experiment [2], 42.6% (active). Besides, the viability increase in experiment [3] was -7.17%. Besides, the viability in experiment [4] was 53%. In addition, the inhibition in experiment [5] is 2.08%. Further, in experiment [6], the RAM network inhibition was 6.13%.
With `COc1ccc2c(c1)SC1=NCCS(=O)(=O)N12`, the growth inhibition in experiment [1] is -7.75%; in experiment [2], -10.4%. In addition, the viability increase in experiment [3] was -2.86%. The viability in experiment [4] was 105%. In addition, the inhibition in experiment [5] is 0.315%. In addition, the RAM network inhibition in experiment [6] is 4.32%.
In the case of `CCOc1ccc(-n2c(SCC(N)=O)nc3c(c2=O)SCC3)cc1`, the growth inhibition is -1.29% in experiment [1] and 8.27% in experiment [2]. In experiment [3], the viability increase is -0.72%. The viability in experiment [4] was 98.2%. Moreover, in experiment [5], the inhibition was 2.31%. Further, the RAM network inhibition in experiment [6] is 7.32%.
Turning to `Cc1ccc2nc(NC3=NCN(Cc4ccco4)CN3)nc(C)c2c1`, the values for the growth inhibition in experiment [1] and in experiment [2] were -1.68% and -0.67%, respectively. Moreover, the viability increase in experiment [3] is -7.05%. Also, the viability in experiment [4] is 27.2%. Moreover, the inhibition in experiment [5] was -0.585%. Also, in experiment [6], the RAM network inhibition is -1.94%.
Regarding `O=C(CNC(=O)Cn1ccc2ccccc2c1=O)NCCCN1CCN(c2cccc(Cl)c2)CC1`, the growth inhibition is -15.3% in experiment [1] and -5.33% in experiment [2]. Further, the viability increase in experiment [3] is -5.42%. The viability in experiment [4] was 57.3%. In addition, the inhibition in experiment [5] is 1.63%. The RAM network inhibition in experiment [6] was 2.03%.
